Activity calls are given as the source filed them. The calls are words filed in the database; no cut-off is given here.
Columns and labels:
[1] = target: Phosphatidylinositol 4,5-bisphosphate 3-kinase catalytic subunit alpha isoform (Homo sapiens, UniProt P42336); experiment: Inhibition of PI3Kalpha (unknown origin) using PIP2 as substrate preincubated for 15 mins followed by substrate addition and measured after 1 hr in presence of ATP by HTRF assay
[2] = Aqueous solubility of compound; format: physicochemical; conditions: buffer
[3] = Inhibition of Akt phosphorylation at S473 residue (unknown origin) by cell based analysis; conditions: Homo sapiens
[4] = Dose normalized AUC in rat at 2.1 mg/kg, po measured upto 24 hrs by HPLC/MS/MS analysis; format: ADME, organism-based; conditions: in vivo
[5] = Oral bioavailability in dog at 0.5 mg/kg by HPLC/MS/MS analysis; format: ADME, organism-based, Canis lupus familiaris; conditions: in vivo
Cytochrome P450 2C9 = Cytochrome P450 2C9 (Homo sapiens, UniProt P11712); experiment: Inhibition of CYP2C9 (unknown origin)
Sequence of Cytochrome P450 2C9 (P11712 whole entry): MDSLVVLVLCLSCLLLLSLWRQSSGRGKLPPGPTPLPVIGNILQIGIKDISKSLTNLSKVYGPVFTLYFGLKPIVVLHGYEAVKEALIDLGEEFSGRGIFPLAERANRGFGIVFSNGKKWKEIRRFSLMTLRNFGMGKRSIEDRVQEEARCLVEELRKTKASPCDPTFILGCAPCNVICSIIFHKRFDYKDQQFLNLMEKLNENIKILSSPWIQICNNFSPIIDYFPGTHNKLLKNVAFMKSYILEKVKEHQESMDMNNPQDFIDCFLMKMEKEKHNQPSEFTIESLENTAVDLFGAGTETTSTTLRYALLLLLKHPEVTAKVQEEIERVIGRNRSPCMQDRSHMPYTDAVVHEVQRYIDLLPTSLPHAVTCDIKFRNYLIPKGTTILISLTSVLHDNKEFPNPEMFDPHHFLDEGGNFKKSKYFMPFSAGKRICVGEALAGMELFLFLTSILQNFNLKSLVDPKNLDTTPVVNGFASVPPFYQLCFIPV

T47D [6] = experiment: Induction of cell cycle arrest in human T47D cells assessed as accumulation in G1 phase; format: functional, cell-based
[7] = Inhibition of Akt phosphorylation at S473 residue in human T47D cells by cell based assay
How it was run: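 Cellular mechanistic assay in T47D and BT474 cancer cells measuring loss of intracellular AKT phosphorylation at S473.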

Cytochrome P450 2D6 = Cytochrome P450 2D6 (Homo sapiens, UniProt P10635); experiment: Inhibition of CYP2D6 (unknown origin)
Sequence of Cytochrome P450 2D6 (P10635 whole entry): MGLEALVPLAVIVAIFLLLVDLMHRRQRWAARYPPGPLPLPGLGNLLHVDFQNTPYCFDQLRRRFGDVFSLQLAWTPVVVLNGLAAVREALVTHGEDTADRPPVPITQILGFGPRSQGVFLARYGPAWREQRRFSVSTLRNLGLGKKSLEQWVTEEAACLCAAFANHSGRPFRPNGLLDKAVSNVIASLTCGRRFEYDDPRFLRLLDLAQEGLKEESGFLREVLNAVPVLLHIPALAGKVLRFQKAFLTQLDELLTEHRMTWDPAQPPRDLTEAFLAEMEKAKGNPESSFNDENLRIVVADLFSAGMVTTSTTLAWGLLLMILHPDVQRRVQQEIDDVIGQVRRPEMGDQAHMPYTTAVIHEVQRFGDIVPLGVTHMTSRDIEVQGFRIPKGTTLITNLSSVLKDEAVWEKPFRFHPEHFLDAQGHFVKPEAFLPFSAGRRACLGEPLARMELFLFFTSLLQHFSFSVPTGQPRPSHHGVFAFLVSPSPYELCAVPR

BT-474 [8] = experiment: Antitumor activity against human BT-474 cells xenografted in mouse assessed as decrease in pAKT level at 300 microg/kg, po measured after 4 hrs; format: functional; design: scale not given: the % may be the effect or the level left; conditions: dose 300 µg/kg
How it was run: (§1)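 Mice bearing BT474 human tumour xenografts got one oral dose of 300 μg/kg. Tumour pAKT was read as the pAKT/total AKT ratio and compared with control. Sampling ran over a 24 h time course.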

Homo sapiens [9] = species on record: Homo sapiens; experiment: Inhibition of p70S6K (unknown origin)
[10] = Volume of distribution at steady state in dog at 0.1 mg/kg, iv by HPLC/MS/MS analysis; format: ADME, organism-based, Canis lupus familiaris; conditions: in vivo, read-out: Vdss
BT-474 [11] = experiment: Induction of cell cycle arrest in human BT-474 cells assessed as accumulation in G1 phase; format: functional, cell-based
[12] = Oral bioavailability in mouse at 2.6 mg/kg by HPLC/MS/MS analysis; format: ADME, organism-based; conditions: in vivo
Cytochrome P450 3A4 = Cytochrome P450 3A4 (Homo sapiens, UniProt P08684); experiment: Inhibition of CYP3A4 (unknown origin)
Sequence of Cytochrome P450 3A4 (P08684 whole entry): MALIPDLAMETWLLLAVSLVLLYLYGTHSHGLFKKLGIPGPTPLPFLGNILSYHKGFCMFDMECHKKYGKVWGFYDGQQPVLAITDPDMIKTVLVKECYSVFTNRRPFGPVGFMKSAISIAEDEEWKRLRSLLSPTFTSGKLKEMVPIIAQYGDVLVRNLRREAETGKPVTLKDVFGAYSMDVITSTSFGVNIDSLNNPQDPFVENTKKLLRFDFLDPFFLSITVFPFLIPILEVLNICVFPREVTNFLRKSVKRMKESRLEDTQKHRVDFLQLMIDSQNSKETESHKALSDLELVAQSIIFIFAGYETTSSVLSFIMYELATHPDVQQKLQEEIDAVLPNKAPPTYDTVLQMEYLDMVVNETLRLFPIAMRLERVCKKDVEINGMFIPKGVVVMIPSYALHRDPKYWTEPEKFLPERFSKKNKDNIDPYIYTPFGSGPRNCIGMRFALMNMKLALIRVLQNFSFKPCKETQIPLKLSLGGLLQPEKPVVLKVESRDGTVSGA

Homo sapiens [13] = species on record: Homo sapiens; experiment: Inhibition of Akt phosphorylation at T308 residue (unknown origin) by cell based analysis
[14] = Half life in monkey at 0.1 mg/kg, iv by HPLC/MS/MS analysis; format: ADME, organism-based, Macaca mulatta; conditions: rhesus monkey, in vivo
[15] = Dose normalized AUC in monkey at 0.6 mg/kg, po by HPLC/MS/MS analysis; format: ADME, organism-based, Macaca mulatta; conditions: rhesus monkey, in vivo
[16] = Dose normalized AUC in dog at 0.5 mg/kg, po by HPLC/MS/MS analysis; format: ADME, organism-based, Canis lupus familiaris; conditions: in vivo
[17] = Clearance in rat at 0.4 mg/kg, iv by HPLC/MS/MS analysis; format: ADME, organism-based; conditions: in vivo
BT-474 [18] = experiment: Antitumor activity against human BT-474 cells xenografted in mouse assessed as decrease in pAKT level at 300 microg/kg, po measured after 10 hrs; format: functional; design: scale not given: the % may be the effect or the level left; conditions: dose 300 µg/kg; how it was run: as §1
[19] = Clearance in dog at 0.1 mg/kg, iv by HPLC/MS/MS analysis; format: ADME, organism-based, Canis lupus familiaris; conditions: in vivo
Cytochrome P450 2C19 = Cytochrome P450 2C19 (Homo sapiens, UniProt P33261); experiment: Inhibition of CYP2C19 (unknown origin)
Sequence of Cytochrome P450 2C19 (P33261 whole entry): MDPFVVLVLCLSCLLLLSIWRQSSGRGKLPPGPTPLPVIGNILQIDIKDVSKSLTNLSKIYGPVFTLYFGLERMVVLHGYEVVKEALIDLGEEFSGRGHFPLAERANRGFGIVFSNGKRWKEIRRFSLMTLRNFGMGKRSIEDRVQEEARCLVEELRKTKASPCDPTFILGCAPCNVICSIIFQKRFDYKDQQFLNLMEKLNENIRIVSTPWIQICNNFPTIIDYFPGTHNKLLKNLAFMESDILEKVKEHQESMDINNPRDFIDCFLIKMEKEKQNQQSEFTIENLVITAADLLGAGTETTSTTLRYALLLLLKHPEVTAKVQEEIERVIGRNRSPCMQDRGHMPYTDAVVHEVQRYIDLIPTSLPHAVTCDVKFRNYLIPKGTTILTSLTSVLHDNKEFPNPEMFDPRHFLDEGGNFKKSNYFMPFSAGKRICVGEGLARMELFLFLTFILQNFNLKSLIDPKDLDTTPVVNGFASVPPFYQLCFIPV

[20] = Dose normalized AUC in mouse at 2.6 mg/kg, po by HPLC/MS/MS analysis; format: ADME, organism-based; conditions: in vivo
BT-474 [21] = experiment: Antitumor activity against human BT-474 cells xenografted in mouse assessed as decrease in pAKT level at 300 microg/kg, po measured after 6 hrs; format: functional; design: scale not given: the % may be the effect or the level left; conditions: dose 300 µg/kg; how it was run: as §1
[22] = Clearance in monkey at 0.1 mg/kg, iv by HPLC/MS/MS analysis; format: ADME, organism-based, Macaca mulatta; conditions: rhesus monkey, in vivo
Cytochrome P450 1A2 = target: T1, Cytochrome P450 1A2 (Homo sapiens, UniProt P05177); experiment: Inhibition of CYP1A2 (unknown origin)
T1 sequence (P05177 whole entry): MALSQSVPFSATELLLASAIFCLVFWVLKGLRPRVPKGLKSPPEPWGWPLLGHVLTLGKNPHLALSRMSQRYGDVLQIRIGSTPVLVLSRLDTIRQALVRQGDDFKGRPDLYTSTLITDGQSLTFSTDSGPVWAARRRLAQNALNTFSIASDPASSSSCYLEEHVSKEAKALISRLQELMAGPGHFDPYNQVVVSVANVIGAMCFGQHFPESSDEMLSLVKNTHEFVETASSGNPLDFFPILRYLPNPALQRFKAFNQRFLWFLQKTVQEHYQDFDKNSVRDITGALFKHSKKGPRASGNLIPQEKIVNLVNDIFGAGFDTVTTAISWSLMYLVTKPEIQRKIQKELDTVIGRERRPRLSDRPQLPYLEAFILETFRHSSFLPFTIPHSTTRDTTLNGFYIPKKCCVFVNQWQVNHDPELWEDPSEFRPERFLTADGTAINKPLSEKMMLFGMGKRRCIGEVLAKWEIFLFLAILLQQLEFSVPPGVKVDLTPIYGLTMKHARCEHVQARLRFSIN

[23] = Half life in dog at 0.1 mg/kg, iv by HPLC/MS/MS analysis; format: ADME, organism-based, Canis lupus familiaris; conditions: in vivo
BT-474 [24] = experiment: Antitumor activity against human BT-474 cells xenografted in mouse assessed as decrease in pAKT level at 300 microg/kg, po measured after 2 hrs; format: functional; design: scale not given: the % may be the effect or the level left; conditions: dose 300 µg/kg; how it was run: as §1
[25] = Volume of distribution at steady state in monkey at 0.1 mg/kg, iv by HPLC/MS/MS analysis; format: ADME, organism-based, Macaca mulatta; conditions: rhesus monkey, in vivo, read-out: Vdss
[26] = Volume of distribution at steady state in rat at 0.4 mg/kg, iv by HPLC/MS/MS analysis; format: ADME, organism-based; conditions: in vivo, read-out: Vdss
BT-474 [27] = experiment: Antiproliferative activity against human BT-474 cells assessed as inhibition of cell growth measured after 72 hrs by CellTiter-Glo assay; format: functional, cell-based; conditions: BT-474, 72 h
[28] = Half life in rat at 0.4 mg/kg, iv by HPLC/MS/MS analysis; format: ADME, organism-based; conditions: in vivo
[29] = Volume of distribution at steady state in mouse at 0.6 mg/kg, iv by HPLC/MS/MS analysis; format: ADME, organism-based; conditions: in vivo, read-out: Vdss
[30] = Oral bioavailability in monkey at 0.6 mg/kg by HPLC/MS/MS analysis; format: ADME, organism-based, Macaca mulatta; conditions: rhesus monkey, in vivo
[31] = target: DNA-dependent protein kinase catalytic subunit (Homo sapiens, UniProt P78527); experiment: Inhibition of DNA-PK (unknown origin)
BT-474 [32] = experiment: Antitumor activity against human BT-474 cells xenografted in po dosed mouse assessed as tumor growth inhibition administered 5 times a week for 3 weeks; format: functional, organism-based; conditions: dose 0.3-3 mg/kg
[33] = Oral bioavailability in rat at 2.1 mg/kg by HPLC/MS/MS analysis; format: ADME, organism-based; conditions: in vivo
[34] = Half life in mouse at 0.6 mg/kg, iv by HPLC/MS/MS analysis; format: ADME, organism-based; conditions: in vivo
T47D [35] = experiment: Antiproliferative activity against human T47D cells assessed as inhibition of cell growth measured after 72 hrs by CellTiter-Glo assay; format: functional, cell-based
BT-474 [36] = experiment: Antitumor activity against human BT-474 cells xenografted in mouse assessed as decrease in pAKT level at 300 microg/kg, po measured after 1 hr; format: functional; design: scale not given: the % may be the effect or the level left; conditions: dose 300 µg/kg; how it was run: as §1
[37] = Toxicity in mouse xenografted with human BT-474 cells assessed as tolerability at 3 mg/kg, po administered 5 times a week for 3 weeks; format: organism-based; conditions: in vivo, 504 h
[38] = Clearance in mouse at 0.6 mg/kg, iv by HPLC/MS/MS analysis; format: ADME, organism-based; conditions: in vivo

Sequence of Phosphatidylinositol 4,5-bisphosphate 3-kinase catalytic subunit alpha isoform (P42336 whole entry, canonical isoform): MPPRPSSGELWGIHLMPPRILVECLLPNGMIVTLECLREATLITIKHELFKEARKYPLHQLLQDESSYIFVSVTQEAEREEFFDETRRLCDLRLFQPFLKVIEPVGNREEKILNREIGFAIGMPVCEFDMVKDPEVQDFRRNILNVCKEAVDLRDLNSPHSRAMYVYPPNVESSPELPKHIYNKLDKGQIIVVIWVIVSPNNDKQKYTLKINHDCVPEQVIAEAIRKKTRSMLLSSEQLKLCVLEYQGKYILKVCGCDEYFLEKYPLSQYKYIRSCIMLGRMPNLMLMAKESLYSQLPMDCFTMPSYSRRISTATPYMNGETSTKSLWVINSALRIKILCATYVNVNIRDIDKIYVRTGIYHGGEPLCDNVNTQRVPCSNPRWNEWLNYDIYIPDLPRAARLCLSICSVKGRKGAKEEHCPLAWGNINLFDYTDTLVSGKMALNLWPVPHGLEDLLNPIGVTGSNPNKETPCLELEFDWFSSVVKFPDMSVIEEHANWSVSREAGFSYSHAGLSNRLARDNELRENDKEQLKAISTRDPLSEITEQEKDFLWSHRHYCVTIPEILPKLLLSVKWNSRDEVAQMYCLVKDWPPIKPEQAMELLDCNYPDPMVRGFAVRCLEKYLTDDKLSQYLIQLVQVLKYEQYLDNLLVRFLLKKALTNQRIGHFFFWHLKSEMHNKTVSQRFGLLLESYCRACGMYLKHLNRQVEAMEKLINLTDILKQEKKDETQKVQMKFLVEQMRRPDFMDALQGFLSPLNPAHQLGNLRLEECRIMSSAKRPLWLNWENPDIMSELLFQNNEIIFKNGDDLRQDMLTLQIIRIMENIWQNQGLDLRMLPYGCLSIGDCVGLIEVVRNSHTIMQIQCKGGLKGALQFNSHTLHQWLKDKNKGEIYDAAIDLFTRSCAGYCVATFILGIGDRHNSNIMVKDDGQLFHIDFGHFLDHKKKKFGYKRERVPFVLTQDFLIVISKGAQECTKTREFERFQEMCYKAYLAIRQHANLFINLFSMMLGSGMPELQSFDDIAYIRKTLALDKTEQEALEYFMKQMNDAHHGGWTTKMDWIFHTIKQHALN

## c1cc(-c2ccnc3ccc(-c4cnc5[nH]ncc5c4)cc23)ccn1
[1]
  IC50: 7 nM
[2]
  solubility: Insoluble
[3]
  IC50: 76 nM

## Nc1ncc(-c2ccc3nccc(-c4ccncc4)c3c2)cc1S(N)(=O)=O
[1]
  IC50: 10 nM
[2]
  solubility: Soluble
[3]
  IC50: 49 nM

## Nc1ncc(-c2ccc3nccc(-c4ccncc4)c3c2)cc1S(=O)(=O)Nc1ccc(F)cc1F
[4]
  AUC/dose: 250 ng·h/mL/mg/kg
[1]
  IC50: 1 nM
[3]
  IC50: 63 nM

## O=S(=O)(Nc1ccc(F)cc1F)c1cncc(-c2ccc3nccc(-c4ccncc4)c3c2)c1
[4]
  AUC/dose: 920 ng·h/mL/mg/kg
[1]
  IC50: 1 nM
[3]
  IC50: 45 nM

## c1cc(-c2ccnc3ccc(-c4ccc5[nH]ncc5c4)cc23)ccn1
[1]
  IC50: 73 nM
[3]
  IC50: 2700 nM

## c1cncc(-c2ccc3nccc(-c4ccncc4)c3c2)c1
[1]
  IC50: 260 nM
[3]
  IC50: > 29300 nM

## c1ccc(-c2ccc3nccc(-c4ccncc4)c3c2)cc1
[1]
  IC50: 1800 nM
[3]
  IC50: 8080 nM

## O=S(=O)(Nc1cncc(-c2ccc3nccc(-c4ccncc4)c3c2)c1)c1ccc(F)cc1F
[4]
  AUC/dose: 1100 ng·h/mL/mg/kg
[1]
  IC50: 0.1 nM
[3]
  IC50: 7 nM

## O=C1NC(=O)/C(=C/c2ccc3nccc(-c4ccncc4)c3c2)S1 [GSK-1059615]
[1]
  IC50: 2 nM
[3]
  IC50: 40 nM

## COc1ncc(-c2ccc3nccc(-c4ccnnc4)c3c2)cc1NS(=O)(=O)c1ccc(F)cc1F [OMIPALISIB]
[5]
  bioavailability: 80%
Cytochrome P450 2C9
  IC50: > 25000 nM
T47D [6]
  Activity: Active
[4]
  AUC/dose: 6100 ng·h/mL/mg/kg
[7]
  IC50: 0.41 nM
Cytochrome P450 2D6
  IC50: > 25000 nM
BT-474 [8]
  Activity: 79%
Homo sapiens [9]
  inhibition: Active
[10]
  Vd: 0.7 L/kg
BT-474 [11]
  Activity: Active
[12]
  bioavailability: 100%
Cytochrome P450 3A4
  IC50: > 25000 nM
Homo sapiens [13]
  inhibition: Active
[14]
  half-life: 3.5 h
[15]
  AUC/dose: 2300 ng·h/mL/mg/kg
[16]
  AUC/dose: 2400 ng·h/mL/mg/kg
[17]
  clearance: 2.3 mL/min/kg
BT-474 [18]
  Activity: 46%
[19]
  clearance: 5.8 mL/min/kg
Cytochrome P450 2C19
  IC50: > 25000 nM
[20]
  AUC/dose: 1100 ng·h/mL/mg/kg
BT-474 [21]
  Activity: 47%
[22]
  clearance: 3.6 mL/min/kg
Cytochrome P450 1A2
  IC50: > 25000 nM
[23]
  half-life: 1.3 h
BT-474 [24]
  Activity: 93%
[25]
  Vd: 0.8 L/kg
[26]
  Vd: 1.1 L/kg
BT-474 [27]
  IC50: 2.4 nM
[28]
  half-life: 6.2 h
[29]
  Vd: 1 L/kg
[30]
  bioavailability: 49%
[31]
  IC50: 0.28 nM
BT-474 [32]
  Activity: Dose-Dependent Effect
[33]
  bioavailability: 81%
[34]
  half-life: 2.1 h
T47D [35]
  IC50: 3 nM
BT-474 [36]
  Activity: 98%
[37]
  Activity: Non-Toxic
[38]
  clearance: 10 mL/min/kg
